Measurements from ChEMBL document CHEMBL5500411, “Discovery of Dual MER/AXL Kinase Inhibitors as Bifunctional Small Molecules for Inhibiting Tumor Growth and Enhancing Tumor Immune Microenvironment” (J Med Chem, 2024).
pIC50: −log10 of the molar value. Each block holds one compound with its values, some of them ahead of it.

Legend:
[1] = Dose normalized AUC (0 to infinity) in male ICR mouse at 2 mg/kg, iv measured after 24 hrs by LC-MS/MS analysis; type: ADME, organism-based; conditions: in vivo
How it was run: (§1)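 Male ICR mice (25–35 g) given one iv or oral dose of 2, 3 or 10 mg/kg. Vehicles were PEG400/DMA (80/20) for both routes, or DMSO/CrEL/D5W (5/5/90) iv and 1% CMC + 0.5% Tween80 oral. Plasma was taken by cardiac puncture at 0–24 h, three mice per time point. Parent drug was measured by LC-MS/MS and analysed noncompartmentally. DNAUC = AUC(0–inf)/dose.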

[2] = Dose normalized AUC (0 to infinity) in male ICR mouse at 10 mg/kg, po measured after 24 hrs by LC-MS/MS analysis; type: ADME, organism-based; conditions: in vivo; how it was run: as §1
[3] = target: T1, Tyrosine-protein kinase Mer (Homo sapiens, UniProt Q12866); assay: Inhibition of MER (unknown origin) by KINOMEScan assay
T1 sequence (Q12866 whole entry): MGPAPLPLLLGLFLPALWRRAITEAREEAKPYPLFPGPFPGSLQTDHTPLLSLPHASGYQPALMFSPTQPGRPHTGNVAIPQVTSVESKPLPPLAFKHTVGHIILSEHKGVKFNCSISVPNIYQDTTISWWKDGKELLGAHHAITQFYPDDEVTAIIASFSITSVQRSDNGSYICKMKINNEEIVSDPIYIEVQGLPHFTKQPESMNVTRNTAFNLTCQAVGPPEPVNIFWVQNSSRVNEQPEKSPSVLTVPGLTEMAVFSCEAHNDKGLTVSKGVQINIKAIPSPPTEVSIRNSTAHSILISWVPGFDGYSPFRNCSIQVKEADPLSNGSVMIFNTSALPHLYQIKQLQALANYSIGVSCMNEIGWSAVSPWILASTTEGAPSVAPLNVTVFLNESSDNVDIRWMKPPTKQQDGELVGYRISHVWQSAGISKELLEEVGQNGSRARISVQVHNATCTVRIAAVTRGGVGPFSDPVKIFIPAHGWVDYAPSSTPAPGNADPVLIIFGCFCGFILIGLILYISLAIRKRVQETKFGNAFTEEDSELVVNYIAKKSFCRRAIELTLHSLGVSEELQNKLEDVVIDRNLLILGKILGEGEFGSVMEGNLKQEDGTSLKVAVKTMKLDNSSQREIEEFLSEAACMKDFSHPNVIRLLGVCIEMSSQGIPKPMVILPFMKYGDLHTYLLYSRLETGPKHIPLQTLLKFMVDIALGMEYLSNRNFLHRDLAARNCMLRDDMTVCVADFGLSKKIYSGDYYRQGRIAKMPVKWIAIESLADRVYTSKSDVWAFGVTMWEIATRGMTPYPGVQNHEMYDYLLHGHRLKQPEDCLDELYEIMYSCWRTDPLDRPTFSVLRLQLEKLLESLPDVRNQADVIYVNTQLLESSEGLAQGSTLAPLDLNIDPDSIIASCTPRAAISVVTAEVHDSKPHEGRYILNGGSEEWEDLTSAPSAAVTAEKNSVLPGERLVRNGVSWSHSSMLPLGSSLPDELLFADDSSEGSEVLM

[4] = target: Epidermal growth factor receptor (Homo sapiens) (UniProt P00533); assay: Inhibition of wildtype EGFR (unknown origin) at 1 uM by kinase Glo assay relative to control
How it was run: (§2)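 In-house Kinase-Glo luminescence assay on wild-type and T790M/L858R EGFR. Values are the mean of at least two independent experiments.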

[5] = tested on: Epidermal growth factor receptor (Homo sapiens), P00533 [L858R,T790M]; assay: Inhibition of EGFR T790M/L858R double mutant (unknown origin) at 1 uM by kinase Glo assay relative to control; how it was run: as §2
[6] = target: Tyrosine-protein kinase receptor UFO (Homo sapiens) (UniProt P30530); assay: Inhibition of AXL (unknown origin) at 1 uM preincubated for 15 mins followed by substrate and ATP addition and measured after 3 hrs by ADP-Glo kinase assay relative to control; conditions: time 195.0 min
[7] = target: T2, Tyrosine-protein kinase Mer (Homo sapiens) (UniProt Q12866); assay: Inhibition of MER (unknown origin) at 1 uM preincubated for 15 mins followed by substrate and ATP addition and measured after 3 hrs by ADP-Glo kinase assay relative to control; conditions: time 195.0 min
T2 sequence (whole entry): T1 sequence (Q12866 whole entry)

[8] = Toxicity in ICR mouse at 10 to 100 mg/kg administered for 14 days; type: organism-based; conditions: in vivo, 336 h, dose 10-100 mg/kg, time 14 day
[9] = Toxicity in immunodeficient NOD/SCID mouse xenografted with MER/AXL overexpressing human MDA-MB-231 cells assessed as body weight loss at 50 mg/kg, po administered once a day with five days on and two days off; type: organism-based; conditions: in vivo
[10] = Toxicity in BALB/c mouse implanted with mouse 4T1 cells assessed as body weight loss at 50 mg/kg, po administered once a day with five days on and two days off; type: organism-based; conditions: in vivo
How it was run: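 Female Balb/c mice aged 6–7 weeks implanted with 4T1 cells (1 million in matrigel/medium) in the fourth left mammary fat pad. Treatment started near 50–60 mm³: 50 mg/kg oral QD on a five-on/two-off schedule. Body weight was measured weekly. n = 8–9 per group.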

[11] = Toxicity in ICR mouse assessed as decrease in creatinine level at 30 to 100 mg/kg administered for 14 days; type: organism-based; conditions: in vivo, 336 h, dose 30-100 mg/kg, time 14 day
[12] = Toxicity in immunocompetent female C57BL/6 mouse implanted with mouse MC-38 cells assessed as body weight loss at 50 mg/kg, po administered once a day with five days on and two days off for 3 weeks; type: organism-based; conditions: in vivo, 504 h
How it was run: (§3)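 Syngeneic models in female C57BL/6 mice aged 6–7 weeks: MC38 (10⁵ cells) or Hepa1–6 (10⁶ cells) injected subcutaneously into the left flank. Oral dosing on a five-on/two-off schedule: MC38 at 50 mg/kg QD or BID for 3 weeks, Hepa1–6 at 30 mg/kg QD. Body weight was recorded weekly. n = 8–9 per group.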

[13] = Toxicity in immunocompetent female C57BL/6 mouse implanted with mouse MC-38 cells assessed as body weight loss at 50 mg/kg, po administered once a day with five days on and two days off; type: organism-based; conditions: in vivo; how it was run: as §3
[14] = Toxicity in immunocompetent female C57BL/6 mouse implanted with mouse MC-38 cells assessed as body weight loss at 50 mg/kg, po administered twice a day with five days on and two days off for 3 weeks; type: organism-based; conditions: in vivo, 504 h; how it was run: as §3
[15] = Toxicity in immunocompetent female C57BL/6 mouse implanted with mouse Hepa1-6 cells assessed as body weight loss at 30 mg/kg, po administered once a day with five days on and two days off; type: organism-based; conditions: in vivo; how it was run: as §3
[16] = Volume of distribution at steady state in male ICR mouse at 2 mg/kg, iv measured after 24 hrs by LC-MS/MS analysis; type: ADME, organism-based; conditions: in vivo; how it was run: as §1
[17] = Dose normalized AUC (0 to infinity) in male ICR mouse at 3 mg/kg, iv measured after 24 hrs by LC-MS/MS analysis; type: ADME, organism-based; conditions: in vivo; how it was run: as §1
[18] = Dose normalized AUC (0 to infinity) in male ICR mouse at 3 mg/kg, po measured after 24 hrs by LC-MS/MS analysis; type: ADME, organism-based; conditions: in vivo; how it was run: as §1
[19] = Toxicity in immunocompetent female C57BL/6 mouse implanted with mouse MC-38 cells assessed as body weight loss at 25 to 50 mg/kg, po administered twice a day with five days on and two days off for 3 weeks; type: organism-based; conditions: in vivo, 504 h, dose 25-50 mg/kg
How it was run: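 Female C57BL/6 mice aged 6–7 weeks bearing subcutaneous MC38 (10⁵ cells) tumors, treated from 50–60 mm³. Dosing was 25 or 50 mg/kg oral BID on a five-on/two-off schedule for 3 weeks. Body weight was recorded weekly. n = 8 per group.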

[20] = tested on: MDA-MB-231; assay: Antitumor activity against MER/AXL overexpressing human MDA-MB-231 cells xenografted in immunodeficient NOD/SCID mouse model assessed as tumor growth inhibition at 25 mg/kg, po administered twice a day with five days on and two days off for 4 weeks in presence of (1r,4r)-4-(2-(butylamino)-5-(4-((4-methylpiperazin-1-yl)methyl)phenyl)-7H-pyrrolo[2,3-d]pyrimidin-7-yl)cyclohexan-1-ol relative to …; type: functional; conditions: MDA-MB-231, 672 h, read-out: TGI
[21] = tested on: MDA-MB-231; assay: Antitumor activity against MER/AXL overexpressing human MDA-MB-231 cells xenografted in immunodeficient NOD/SCID mouse model assessed as tumor growth inhibition at 25 mg/kg, po administered twice a day with five days on and two days off for 4 weeks relative to control; type: functional; conditions: MDA-MB-231, 672 h, read-out: TGI
How it was run: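 Female NOD/SCID mice (6–7 weeks old) were given 5 million Mycoplasma-free MDA-MB-231 cells in 1:1 matrigel/medium, implanted subcutaneously. After randomization at about 150 mm³ average tumor volume, mice got oral drug or vehicle, BID, FOTO, for 4 weeks, n = 8 per group. Caliper volumes (L×W×W/2) were measured weekly. %TGI = [1 − ΔT/ΔC]×100, with Δ taken from day 0.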

[22] = Toxicity in ICR mouse assessed as decrease in creatinine level at 100 mg/kg administered for 14 days; type: organism-based; conditions: in vivo, 336 h, time 14 day
[23] = tested on: MDA-MB-231; assay: Antitumor activity against MER/AXL overexpressing human MDA-MB-231 cells xenografted in immunodeficient NOD/SCID mouse model assessed as tumor growth inhibition at 25 mg/kg, po administered twice a day with five days on and two days off for 4 weeks in presence of bemcentinib relative to control; type: functional; conditions: MDA-MB-231, 672 h, read-out: TGI
How it was run: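 MDA-MB-231 cells (5 million, 1:1 matrigel/medium) implanted in 6–7-week-old female NOD/SCID mice. Dosing began at about 150 mm³ mean tumor volume: 25 mg/kg oral BID on a five-on/two-off schedule for 4 weeks, given alone or in combination.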

Sequence of Tyrosine-protein kinase receptor UFO (Homo sapiens) (P30530 whole entry): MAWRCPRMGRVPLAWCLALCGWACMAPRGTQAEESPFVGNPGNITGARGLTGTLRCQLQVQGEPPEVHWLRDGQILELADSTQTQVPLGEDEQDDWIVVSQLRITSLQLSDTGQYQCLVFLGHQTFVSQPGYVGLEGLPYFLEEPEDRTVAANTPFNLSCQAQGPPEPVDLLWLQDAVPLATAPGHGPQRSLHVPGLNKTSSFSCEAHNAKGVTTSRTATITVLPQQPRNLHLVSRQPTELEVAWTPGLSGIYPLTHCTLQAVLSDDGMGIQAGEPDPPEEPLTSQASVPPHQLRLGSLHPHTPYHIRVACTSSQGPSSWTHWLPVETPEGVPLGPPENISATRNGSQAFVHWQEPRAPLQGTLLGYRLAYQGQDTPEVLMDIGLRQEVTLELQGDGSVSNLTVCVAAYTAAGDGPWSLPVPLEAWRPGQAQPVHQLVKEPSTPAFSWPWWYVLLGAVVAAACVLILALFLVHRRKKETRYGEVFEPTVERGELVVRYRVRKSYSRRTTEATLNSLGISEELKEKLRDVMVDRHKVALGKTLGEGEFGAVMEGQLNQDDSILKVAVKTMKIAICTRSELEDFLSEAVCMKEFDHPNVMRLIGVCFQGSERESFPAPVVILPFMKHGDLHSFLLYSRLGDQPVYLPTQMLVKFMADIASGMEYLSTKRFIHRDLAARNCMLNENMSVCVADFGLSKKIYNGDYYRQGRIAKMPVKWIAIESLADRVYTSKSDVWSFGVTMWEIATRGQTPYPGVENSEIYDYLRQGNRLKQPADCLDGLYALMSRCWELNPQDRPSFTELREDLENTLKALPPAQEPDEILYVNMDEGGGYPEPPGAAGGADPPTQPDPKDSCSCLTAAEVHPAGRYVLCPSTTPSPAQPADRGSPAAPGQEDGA
Sequence of Epidermal growth factor receptor (Homo sapiens) (P00533 whole entry): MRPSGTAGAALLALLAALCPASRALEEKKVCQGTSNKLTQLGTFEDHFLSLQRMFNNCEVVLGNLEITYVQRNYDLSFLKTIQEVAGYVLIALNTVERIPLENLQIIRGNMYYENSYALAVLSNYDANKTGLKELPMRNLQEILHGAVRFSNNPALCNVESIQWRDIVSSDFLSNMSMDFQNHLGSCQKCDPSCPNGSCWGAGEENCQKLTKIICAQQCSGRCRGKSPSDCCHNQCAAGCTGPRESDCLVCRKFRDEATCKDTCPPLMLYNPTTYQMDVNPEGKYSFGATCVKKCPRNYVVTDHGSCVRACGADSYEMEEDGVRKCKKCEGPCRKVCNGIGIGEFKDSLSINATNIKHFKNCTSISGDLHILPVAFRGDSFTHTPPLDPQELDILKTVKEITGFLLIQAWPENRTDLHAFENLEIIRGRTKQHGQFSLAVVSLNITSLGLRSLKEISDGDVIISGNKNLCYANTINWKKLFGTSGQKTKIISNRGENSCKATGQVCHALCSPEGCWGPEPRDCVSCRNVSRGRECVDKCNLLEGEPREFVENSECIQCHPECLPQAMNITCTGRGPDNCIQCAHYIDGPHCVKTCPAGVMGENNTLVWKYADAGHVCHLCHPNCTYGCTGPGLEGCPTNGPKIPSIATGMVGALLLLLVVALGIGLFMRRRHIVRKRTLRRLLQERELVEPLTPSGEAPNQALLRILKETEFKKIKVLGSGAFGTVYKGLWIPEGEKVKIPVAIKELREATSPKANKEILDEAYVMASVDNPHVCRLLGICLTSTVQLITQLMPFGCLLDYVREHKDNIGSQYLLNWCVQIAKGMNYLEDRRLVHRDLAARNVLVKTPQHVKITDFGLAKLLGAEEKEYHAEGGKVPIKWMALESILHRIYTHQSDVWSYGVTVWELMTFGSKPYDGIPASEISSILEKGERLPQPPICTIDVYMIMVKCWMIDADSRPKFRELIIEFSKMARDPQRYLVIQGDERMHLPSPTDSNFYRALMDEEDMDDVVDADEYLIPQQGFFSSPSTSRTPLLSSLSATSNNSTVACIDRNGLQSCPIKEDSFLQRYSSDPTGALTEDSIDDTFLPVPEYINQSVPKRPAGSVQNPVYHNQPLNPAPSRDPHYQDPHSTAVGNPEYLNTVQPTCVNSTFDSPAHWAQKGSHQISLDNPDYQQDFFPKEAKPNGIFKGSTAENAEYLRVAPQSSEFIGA
Sequence of Epidermal growth factor receptor (Homo sapiens), P00533 [L858R,T790M] (P00533 whole entry T790M/L858R, looked up): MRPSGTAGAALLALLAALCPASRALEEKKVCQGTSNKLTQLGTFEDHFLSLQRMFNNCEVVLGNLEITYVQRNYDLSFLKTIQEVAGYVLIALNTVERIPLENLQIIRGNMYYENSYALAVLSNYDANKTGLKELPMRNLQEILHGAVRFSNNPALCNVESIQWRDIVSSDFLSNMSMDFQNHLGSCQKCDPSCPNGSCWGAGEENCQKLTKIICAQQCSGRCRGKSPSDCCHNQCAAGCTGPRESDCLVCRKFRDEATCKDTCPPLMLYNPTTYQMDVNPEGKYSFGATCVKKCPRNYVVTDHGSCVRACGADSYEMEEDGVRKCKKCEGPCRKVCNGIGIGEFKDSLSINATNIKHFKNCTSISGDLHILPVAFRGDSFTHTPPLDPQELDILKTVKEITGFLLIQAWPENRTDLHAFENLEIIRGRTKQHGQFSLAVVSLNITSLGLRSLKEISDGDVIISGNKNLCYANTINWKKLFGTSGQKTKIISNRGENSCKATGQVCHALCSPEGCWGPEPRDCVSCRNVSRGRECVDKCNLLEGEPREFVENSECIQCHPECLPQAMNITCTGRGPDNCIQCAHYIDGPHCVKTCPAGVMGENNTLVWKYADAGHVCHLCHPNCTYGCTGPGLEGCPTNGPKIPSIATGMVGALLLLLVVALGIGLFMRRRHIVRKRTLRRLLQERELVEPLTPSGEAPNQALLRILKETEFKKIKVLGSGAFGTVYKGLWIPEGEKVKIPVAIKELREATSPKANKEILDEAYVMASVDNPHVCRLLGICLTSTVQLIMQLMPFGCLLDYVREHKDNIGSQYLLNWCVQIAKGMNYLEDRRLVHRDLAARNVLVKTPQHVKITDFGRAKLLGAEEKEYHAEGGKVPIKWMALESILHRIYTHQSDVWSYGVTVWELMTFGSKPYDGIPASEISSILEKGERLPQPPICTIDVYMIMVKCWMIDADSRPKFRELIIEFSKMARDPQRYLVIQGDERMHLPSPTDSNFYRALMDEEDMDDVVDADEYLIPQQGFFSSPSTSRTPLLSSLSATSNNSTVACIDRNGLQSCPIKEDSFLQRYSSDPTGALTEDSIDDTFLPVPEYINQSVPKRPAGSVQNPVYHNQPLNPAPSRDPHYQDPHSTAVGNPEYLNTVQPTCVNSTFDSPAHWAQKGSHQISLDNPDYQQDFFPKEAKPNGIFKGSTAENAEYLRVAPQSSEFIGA

AUC/dose [1]: 3330.5 ng.hr/ml per mg/kg | AUC/dose [2]: 15.3 ng.hr/ml per mg/kg
Compound: CNc1cccc(-c2c(-c3cnn(C)c3)oc3ncnc(Oc4ccc(NC(=O)c5cccn(-c6ccc(F)cc6)c5=O)cc4)c23)c1

pIC50 [3]: 9.10
Compound: Cc1ccc(C(=O)Nc2ccc(Oc3cc4cnn(C)c4cc3-c3cn[nH]c3)c(F)c2)c(=O)n1-c1ccc(F)cc1 [MERESTINIB]

AUC/dose [1]: 483 ng.hr/ml per mg/kg
Compound: Cn1cc(-c2oc3ncnc(Oc4ccc(NC(=O)c5cccn(-c6ccc(F)cc6)c5=O)cc4)c3c2-c2cccc(CN)c2)cn1

inhibition [4]: 3% | inhibition [5]: 2% | inhibition [6]: 98% | inhibition [7]: 41%
Compound: O=C(Nc1ccc(F)cc1)C1(C(=O)Nc2ccc(Oc3ncnc4oc(-c5ccccc5)c(-c5ccccc5)c34)cc2)CC1

Vdss [16]: 52 L/kg
Compound: CN(C)Cc1cccc(-c2c(-c3cnn(C)c3)oc3ncnc(Oc4ccc(NC(=O)c5cccn(-c6ccc(F)cc6)c5=O)cc4)c23)c1
Activity [8]: Non-Toxic | Activity [9]: Non-Toxic | Activity [10]: Non-Toxic | Activity [11]: Toxic | Activity [12]: Non-Toxic | Activity [13]: Non-Toxic | Activity [14]: Non-Toxic | Activity [15]: Non-Toxic

inhibition [4]: 0% | inhibition [5]: -9% | inhibition [6]: 100% | inhibition [7]: 71%
Compound: Nc1cccc(-c2c(-c3ccccc3)oc3ncnc(Oc4ccc(NC(=O)C5(C(=O)Nc6ccc(F)cc6)CC5)cc4)c23)c1

AUC/dose [1]: 454.5 ng.hr/ml per mg/kg | AUC/dose [2]: 2.6 ng.hr/ml per mg/kg
Compound: Cn1cc(-c2oc3ncnc(Oc4ccc(NC(=O)c5cccn(-c6ccc(F)cc6)c5=O)cc4)c3c2-c2cccc(N3CCNCC3)c2)cn1

AUC/dose [17]: 3985.3 ng·h/mL | AUC/dose [18]: 764 ng·h/mL
Compound: Cn1cc(-c2oc3ncnc(Oc4ccc(NC(=O)c5cccn(-c6ccc(F)cc6)c5=O)cc4)c3c2-c2cccc(N)c2)cn1
Activity [12]: Non-Toxic | Activity [19]: Non-Toxic | Activity [14]: Non-Toxic

inhibition [4]: 4% | inhibition [5]: 1% | inhibition [6]: 53% | inhibition [7]: 4%
Compound: O=C(Nc1ccc(F)cc1)C1(C(=O)Nc2ccc(Oc3ncnc4oc(-c5ccccc5)cc34)cc2)CC1

Compound: Nc1nc(Nc2ccc3c(c2)CC[C@@H](N2CCCC2)CC3)nn1-c1cc2c(nn1)-c1ccccc1CCC2 [BEMCENTINIB]
inhibition in vivo at 25 mg/kg [20]: 52.4% | inhibition in vivo at 25 mg/kg [21]: 7.7%

Compound: COc1cc2nccc(Oc3ccc(NC(=O)c4cc5c(n(-c6ccccc6)c4=O)CCCC5=O)nc3)c2cc1OC [TAMNORZATINIB]
Activity [22]: Toxic | Activity [9]: Non-Toxic | Activity [10]: Non-Toxic | Activity [13]: Non-Toxic | Activity [15]: Non-Toxic

Compound: CCCCNc1ncc2c(-c3ccc(CN4CCN(C)CC4)cc3)cn([C@H]3CC[C@H](O)CC3)c2n1
inhibition in vivo at 25 mg/kg [23]: 52.4% | inhibition in vivo at 25 mg/kg [21]: 15.9%

inhibition [4]: 1% | inhibition [5]: -6% | inhibition [6]: 95% | inhibition [7]: 9%
Compound: Nc1cccc(-c2c(-c3ccccc3)oc3ncnc(Oc4ccc(NC(=S)NC(=O)Cc5ccccc5)cc4)c23)c1

inhibition [4]: 1% | inhibition [5]: -4% | inhibition [6]: 92% | inhibition [7]: 19%
Compound: Nc1cccc(-c2c(-c3ccccc3)oc3ncnc(Nc4ccc(NC(=O)C5(C(=O)Nc6ccc(F)cc6)CC5)cc4)c23)c1

AUC/dose [1]: 221 ng.hr/ml per mg/kg | AUC/dose [2]: 32.8 ng.hr/ml per mg/kg
Compound: CN1CCN(c2cccc(-c3c(-c4cnn(C)c4)oc4ncnc(Oc5ccc(NC(=O)c6cccn(-c7ccc(F)cc7)c6=O)cc5)c34)c2)CC1
